Values after ≈ are worked out from the molar mass of the structure shown. Each block holds one compound with its values, some of them ahead of it.
Experiments:
Format in all cases: functional
[1] = tested on: Acinetobacter baumannii; test: Potentiation of Azithromycin antibacterial activity against Acinetobacter baumannii AB5075 assessed as azithromycin MIC at 20 uM incubated for 16 hrs by broth microdilution method
[2] = tested on: Acinetobacter baumannii; test: Potentiation of Clarithromycin antibacterial activity against Acinetobacter baumannii AB5075 assessed as reduction in clarithromycin MIC at 20 uM incubated for 16 hrs by broth microdilution method
[3] = tested on: Acinetobacter baumannii; test: Potentiation of rifampicin antibacterial activity against Acinetobacter baumannii AB5075 assessed as rifampicin MIC at 10 uM incubated for 16 hrs by broth microdilution method
[4] = tested on: Acinetobacter baumannii; test: Potentiation of Clarithromycin antibacterial activity against Acinetobacter baumannii AB5075 assessed as fold reduction in clarithromycin MIC at 30 uM incubated for 16 hrs by broth microdilution method
Procedure, shortened: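 Checkerboard-style potentiation by broth microdilution. 6 h day cultures in CAMHB diluted to 5×10^5 CFU/mL. Adjuvant added from 10 mM DMSO stock at fixed concentration throughout. […] Controls: antibiotic alone, adjuvant alone, media only. Incubated stationary at 37 °C for 16 h. MIC is lowest concentration with no visible growth; fold reduction taken against the antibiotic-alone lane.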

[5] = tested on: Acinetobacter baumannii; test: Potentiation of rifampicin antibacterial activity against Acinetobacter baumannii AB5075 assessed as rifampicin MIC at 20 uM incubated for 16 hrs by broth microdilution method
[6] = tested on: Acinetobacter baumannii; test: Potentiation of rifampicin antibacterial activity against Acinetobacter baumannii AB5075 assessed as rifampicin MIC at 30 uM incubated for 16 hrs by broth microdilution method
[7] = tested on: Acinetobacter baumannii; test: Potentiation of erythromycin antibacterial activity against Acinetobacter baumannii AB5075 assessed as erythromycin MIC at 10 uM incubated for 16 hrs by broth microdilution method
[8] = tested on: Acinetobacter baumannii; test: Potentiation of Azithromycin antibacterial activity against Acinetobacter baumannii AB5075 assessed as azithromycin MIC at 30 uM incubated for 16 hrs by broth microdilution method
[9] = tested on: Acinetobacter baumannii; test: Potentiation of Azithromycin antibacterial activity against Acinetobacter baumannii AB5075 assessed as azithromycin MIC at 10 uM incubated for 16 hrs by broth microdilution method
[10] = tested on: Acinetobacter baumannii; test: Antibacterial activity against Acinetobacter baumannii AB5075 assessed as reduction in bacterial growth incubated for 16 hrs by broth microdilution method
[11] = tested on: Acinetobacter baumannii; test: Potentiation of Clarithromycin antibacterial activity against Acinetobacter baumannii AB5075 assessed as clarithromycin MIC at 20 uM incubated for 16 hrs by broth microdilution method
[12] = tested on: Acinetobacter baumannii; test: Potentiation of erythromycin antibacterial activity against Acinetobacter baumannii AB5075 assessed as erythromycin MIC at 20 uM incubated for 16 hrs by broth microdilution method
[13] = tested on: Acinetobacter baumannii; test: Potentiation of Clarithromycin antibacterial activity against Acinetobacter baumannii AB5075 assessed as clarithromycin MIC at 30 uM incubated for 16 hrs by broth microdilution method
[14] = tested on: Acinetobacter baumannii; test: Potentiation of Clarithromycin antibacterial activity against Acinetobacter baumannii AB5075 assessed as clarithromycin MIC at 10 uM incubated for 16 hrs by broth microdilution method
[15] = tested on: Acinetobacter baumannii; test: Potentiation of Clarithromycin antibacterial activity against Acinetobacter baumannii AB5075 assessed as clarithromycin MIC at 7.5 uM incubated for 16 hrs by broth microdilution method
[16] = tested on: Acinetobacter baumannii; test: Potentiation of erythromycin antibacterial activity against Acinetobacter baumannii AB5075 assessed as erythromycin MIC at 30 uM incubated for 16 hrs by broth microdilution method
[17] = tested on: Acinetobacter baumannii; test: Antibacterial activity against Acinetobacter baumannii AB5711 assessed as reduction in bacterial growth incubated for 16 hrs by broth microdilution method
[18] = tested on: Pseudomonas aeruginosa; test: Antibacterial activity against Pseudomonas aeruginosa PAO1 assessed as inhibition of bacterial growth incubated for 16 hrs by broth microdilution method
Procedure, shortened: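 Standalone MIC by broth microdilution. 6 h day cultures in cation-adjusted Mueller-Hinton broth (CAMHB) diluted to 5×10^5 CFU/mL. Compound added from 10 mM DMSO stock to 200 μM (highest concentration), then twofold serial dilution. Incubated stationary at 37 °C for 16 h. OD600 read; MIC is lowest concentration with <10% growth versus positive control.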

[19] = tested on: Acinetobacter baumannii; test: Antibacterial activity against Acinetobacter baumannii AB4498 assessed as reduction in bacterial growth incubated for 16 hrs by broth microdilution method
[20] = tested on: Acinetobacter baumannii; test: Antibacterial activity against Acinetobacter baumannii AB967 assessed as reduction in bacterial growth incubated for 16 hrs by broth microdilution method
Procedure, shortened: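 Six-hour CAMHB day cultures were diluted to 5×10^5 CFU/mL in CAMHB and dosed from DMSO stocks. Two-fold serial dilutions were made in broth, with a medium-only blank. Plates were incubated stationary at 37 °C for 16 h and read at OD600. The MIC was the lowest concentration giving <10% growth versus the positive control.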

[21] = tested on: Acinetobacter baumannii; test: Antibacterial activity against Acinetobacter baumannii AB3785 assessed as reduction in bacterial growth incubated for 16 hrs by broth microdilution method

SMILES: Nc1nc(-c2ccc(NC(=O)Nc3ccc(-c4c[nH]c(N)n4)cc3)cc2)c[nH]1
MIC [1]: 1 mg/L
fold change (FC) [2]: 64
MIC [3]: 2 mg/L
fold change (FC) [4]: 256
MIC [5]: 0.125 mg/L
MIC [6]: 0.007 mg/L
MIC [7]: 8 mg/L
MIC [8]: 0.5 mg/L
MIC [9]: 8 mg/L
MIC [10]: > 200 µM
MIC [11]: 0.5 mg/L
MIC [12]: 2 mg/L
MIC [13]: 0.125 mg/L
MIC [14]: 4 mg/L
MIC [15]: 8 mg/L
MIC [16]: 0.5 mg/L

MIC [17]: 64 mg/L (≈ 85.6 µM)
MIC [18]: > 200 µM
MIC [19]: 64 mg/L (≈ 85.6 µM)
MIC [20]: 16 mg/L (≈ 21.4 µM)
MIC [21]: 64 mg/L (≈ 85.6 µM)
SMILES: CC[C@H]1OC(=O)[C@H](C)[C@@H](O[C@H]2C[C@@](C)(OC)[C@@H](O)[C@H](C)O2)[C@H](C)[C@@H](O[C@@H]2O[C@H](C)C[C@H](N(C)C)[C@H]2O)[C@](C)(OC)C[C@@H](C)C(=O)[C@H](C)[C@@H](O)[C@]1(C)O [CLARITHROMYCIN]
